Source: ChEMBL document CHEMBL1123425, “Potential antitumor agents. 46. Structure-activity relationships for acridine monosubstituted derivatives of the antitumor agent N-[2-(dimethylamino)ethyl]-9-aminoacridine-4-carboxamide” (1986)

Legend:
[1] = system: HCT-8; test: In vitro cytotoxicity against HCT-8 human colon carcinoma cells.; format: functional; conditions: read-out: ID50 (the source's name)
In short: (§1)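 Cultured L1210 murine leukemia or HCT-8 human colon carcinoma cells were incubated with drug for 70 h. ID50 is the drug concentration (nM) that reduced cell number to 50% of untreated controls.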

[2] = system: P388; test: Evaluated in vivo against P388 leukemia cells ( percent increase in life span of treated animals over that of control groups of tumor bearing untreated animals.); format: functional, Mus musculus
[3] = system: L1210; test: In vitro cytotoxicity against L1210 leukemia cells.; format: functional; conditions: Mus musculus, read-out: ID50 (the source's name); in short: as §1
[4] = system: Mus musculus; test: In vivo optimal i.p. dose administered on days 1, 5, and 9 after i.p. inoculation of (10E6) P388 leukemia cells.; format: functional
In short: (§2)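 Mice received 10⁶ P388 leukemia cells i.p. Drug was dissolved in 0.1 mL of 30% v/v ethanol/water and given i.p. on days 1, 5 and 9 after inoculation. The optimal dose is expressed in mg/kg per day.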

[5] = system: P388; test: Evaluated in vivo against P388 leukemia cells ( percent increase in life span of treated animals over that of control groups of tumor bearing untreated animals.); k = no activity at all dose levels up to acutely toxic ones; format: functional, organism-based; conditions: Mus musculus; in short: as §2
[6] = system: L1210; test: In vitro cytotoxicity against L1210 leukemia cells; format: functional; conditions: Mus musculus, read-out: ID50 (the source's name); in short: as §1

In the case of `CN(C)CCNC(=O)c1ccc(Cl)c2c(N)c3ccccc3nc12`, the IC50 [1] is reported as 0.36 µM, the ILS [2] is reported as 29% and the IC50 [3] is reported as 0.0048 µM. The OD [4] was 8.9 mg/kg/day.

`CN(C)CCNC(=O)c1cccc2c(N)c3c(Cl)cccc3nc12` was tested, and the IC50 [1] was 0.36 µM, the ILS [5] was “No activity” and the IC50 [3] was 0.25 µM. For the same compound, the OD [4] was 20 mg/kg/day.

`CN(C)CCNC(=O)c1cccc2c(N)c3ccccc3nc12` showed an IC50 [1] of 0.066 µM, an IC50 [6] of 0.015 µM and an OD [4] of 4.5 mg/kg/day.

With `COc1ccc2nc3c(C(=O)NCCN(C)C)cccc3c(N)c2c1` the IC50 [1] was 0.6 µM, the ILS [5] was “No activity” and the IC50 [3] was 0.67 µM. It also gave an OD [4] of 13.3 mg/kg/day.

`COc1ccc2c(N)c3ccccc3nc2c1C(=O)NCCN(C)C` was tested, and the IC50 [1] was 0.78 µM, the ILS [5] was “No activity” and the IC50 [3] was 0.3 µM. The OD [4] was 20 mg/kg/day.

`Cc1ccc2c(N)c3cccc(C(=O)NCCN(C)C)c3nc2c1` was tested, and the IC50 [1] was 0.12 µM, the ILS [2] was 20% and the OD [4] was 2.6 mg/kg/day.

In the case of `COc1ccc2c(N)c3cccc(C(=O)NCCN(C)C)c3nc2c1`, the ILS [5] is reported as “No activity” and the OD [4] is reported as 8.9 mg/kg/day.

For `Cc1ccc2nc3c(C(=O)NCCN(C)C)cccc3c(N)c2c1`, the IC50 [1] was 0.485 µM, the ILS [5] was “No activity” and the OD [4] was 13.3 mg/kg/day.

For `Cc1cc(C(=O)NCCN(C)C)c2nc3ccccc3c(N)c2c1`, the IC50 [1] was 0.425 µM, the ILS [5] was “No activity” and the IC50 [3] was 0.59 µM. It also gave an OD [4] of 30 mg/kg/day.

`Cc1cccc2nc3c(C(=O)NCCN(C)C)cccc3c(N)c12` was tested, and the IC50 [1] was 0.25 µM, the ILS [5] was “No activity” and the IC50 [3] was 0.34 µM. For the same compound, the OD [4] was 8.9 mg/kg/day.

`CN(C)CCNC(=O)c1cccc2c(N)c3cccc(Cl)c3nc12` showed an IC50 [1] of 0.033 µM, an ILS [2] of 81% and an IC50 [3] of 0.0029 µM. It also gave an OD [4] of 2.6 mg/kg/day.

`COc1cccc2c(N)c3cccc(C(=O)NCCN(C)C)c3nc12` was tested, and the IC50 [1] was 0.089 µM, the ILS [2] was 81% and the IC50 [3] was 0.0043 µM. For the same compound, the OD [4] was 3.9 mg/kg/day.

`Cc1cccc2c(N)c3cccc(C(=O)NCCN(C)C)c3nc12` was tested, and the IC50 [1] was 0.011 µM, the ILS [2] was 107% and the IC50 [3] was 0.00047 µM. The OD [4] was 2.6 mg/kg/day.

In the case of `COc1cccc2nc3c(C(=O)NCCN(C)C)cccc3c(N)c12`, the IC50 [1] is reported as 0.486 µM, the ILS [5] is reported as “No activity” and the IC50 [3] is reported as 0.22 µM. For the same compound, the OD [4] was 45 mg/kg/day.

`COc1ccc(C(=O)NCCN(C)C)c2nc3ccccc3c(N)c12` was tested, and the IC50 [1] was 0.019 µM, the ILS [2] was 27% and the IC50 [3] was 0.00055 µM. For the same compound, the OD [4] was 8.9 mg/kg/day.

In the case of `CN(C)CCNC(=O)c1cccc2c(N)c3cc(Cl)ccc3nc12`, the IC50 [1] is reported as 0.485 µM, the ILS [5] is reported as “No activity” and the IC50 [3] is reported as 0.722 µM. It also gave an OD [4] of 13.3 mg/kg/day.

`CN(C)CCNC(=O)c1cccc2c(N)c3ccc(Cl)cc3nc12` was tested, and the IC50 [1] was 0.245 µM, the ILS [5] was “No activity” and the IC50 [3] was 0.105 µM. It also gave an OD [4] of 8.9 mg/kg/day.

Work on `COc1cc(C(=O)NCCN(C)C)c2nc3ccccc3c(N)c2c1` yielded an IC50 [1] of 0.032 µM, an ILS [2] of 72% and an IC50 [3] of 0.0029 µM. For the same compound, the OD [4] was 5.9 mg/kg/day.

With `CN(C)CCNC(=O)c1cc(Cl)cc2c(N)c3ccccc3nc12` the IC50 [1] was 0.325 µM, the ILS [5] was “No activity” and the IC50 [3] was 0.3 µM. For the same compound, the OD [4] was 20 mg/kg/day.
